The source of these data is ChEMBL document CHEMBL4270654, “Identification of DK419, a potent inhibitor of Wnt/β-catenin signaling and colorectal cancer growth” (Bioorg Med Chem, 2018).

In data set [1] the test system is HCT-116. Description: Antiproliferative activity against human HCT116 cells after 72 hrs by colorimetric MTS assay. In kind it is functional, cell-based. Conditions: HCT-116, 72 h. In a few lines: (§1)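 Cells plated at 5000 per well in their own media (Leibovitz's for SW948; McCoy's 5A for HT-29/HCT116; MEM for SW480; RPMI for CRC240/DLD-1) with 10% FBS. Exposed 72 h to compound, 0.001–10 μM or 0.04–10 μM, then colorimetric MTS read-out. […] CRC240 is a patient-derived xenograft line.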
On the technique in general: Formazan colour is commonly taken as a measure of viable cells.

In data set [2] the test system is Mus musculus. Description: Dose normalized AUC (0 to infinity) in NOD/SCID mouse at 200 mg/kg, po by LC-MS/MS-based non-compartmental extravascular input analysis. In kind it is ADME, organism-based. Conditions: in vivo.
Data set [3] relates to DLD-1. Description: Antiproliferative activity against human DLD1 cells after 72 hrs by colorimetric MTS assay. Conditions: DLD-1, 72 h. In kind it is functional, cell-based. In a few lines: as §1
A short description of data set [4]: AUC (0 to 24 hrs) in NOD/SCID mouse at 200 mg/kg, po by LC-MS/MS-based non-compartmental extravascular input analysis. In kind it is ADME, organism-based. The arrangement: time < 24 hr, dose 200 mg/kg, route oral. As to conditions: in vivo.
The nature of data set [5]: MRT in NOD/SCID mouse at 200 mg/kg, po by LC-MS/MS-based non-compartmental extravascular input analysis. In kind it is ADME, organism-based. As to conditions: in vivo.
Data set [6] deals with Mus musculus. Description: Apparent volume of distribution in NOD/SCID mouse at 200 mg/kg, po by LC-MS/MS-based non-compartmental extravascular input analysis. In kind it is ADME, organism-based. As to conditions: in vivo.
Data set [7] relates to Mus musculus. Description: Toxicity in NOD/SCID mouse xenografted with human CRC240 cells assessed as change in body weight at 72 mg/kg, po administered 11 days and measured on day 4, 8 during compound dosing and day 11 post last dose. In kind it is organism-based. As to conditions: in vivo, 264 h. In outline: (§2)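 Minced CRC240 PDX tissue (150 mg/ml in PBS, 200 μl) implanted in flanks of NOD/SCID mice. At about 100 mm3 tumours, mice randomized and dosed orally once daily for 11 days. Vehicle: 10% 1-methyl-2-pyrrolidinone/90% PEG300, with dosing suspensions or solutions at […] or 0.2 mg/ml. Tumour size and body weight recorded on days 0, 4, 8 and 11. n = 3, two-tailed t-test versus vehicle.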

Data set [8] in a line: AUC (0 to infinity) in NOD/SCID mouse at 200 mg/kg, po by LC-MS/MS-based non-compartmental extravascular input analysis. In kind it is ADME, organism-based. The arrangement: dose 200 mg/kg, time infinity, route oral. As to conditions: in vivo.
Data set [9] relates to Homo sapiens. Description: Antitumor activity against human CRC240 cells xenografted in NOD/SCID mouse at 72 mg/kg, po administered 11 days and measured on day 4, 8 during compound dosing and day 11 post last dose. In kind it is functional, organism-based. In a few lines: as §2
A general note: In xenograft studies the graft and the host belong to different species.

The nature of data set [10]: AUC (0 to 72 hrs) in NOD/SCID mouse at 1 mg/kg, po by LC-MS/MS-based non-compartmental extravascular input analysis. Details: dose 1 mg/kg, time < 72 hr, route oral. In kind it is ADME, organism-based. Conditions: in vivo.
The subject of data set [11] is Homo sapiens. Description: Antitumor activity against human CRC240 cells xenografted in NOD/SCID mouse at 1 mg/kg, po administered 11 days and measured on day 4, 8 during compound dosing and day 11 post last dose. In kind it is functional, organism-based. In a few lines:
as §2

Data set [12] deals with Mus musculus. Description: In vivo inhibition of Wnt/beta-catenin signaling pathway in NOD/SCID mouse xenografted with human CRC240 cells assessed as reduction in survivin protein expression at 1 mg/kg, po administered 11 days by Western blot method. In kind it is functional, organism-based. In outline:
(§3)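 CRC240 PDX tumours were taken from NOD/SCID mice the day after 11 days of once-daily oral dosing (1 mg/kg, in 10% NMP/90% PEG300). Tumours were lysed in RIPA buffer and immunoblotted for Axin2, survivin and c-Myc. Bands were normalized to β-actin, n = 3, two-tailed t-test versus vehicle.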

Data set [13] relates to Mus musculus. Description: In vivo inhibition of Wnt/beta-catenin signaling pathway in NOD/SCID mouse xenografted with human CRC240 cells assessed as reduction in Axin2 protein expression at 1 mg/kg, po administered 11 days by Western blot method. In kind it is functional, organism-based. In a few lines:
as §3

The test system of data set [14] is Mus musculus. Description: Dose normalized AUC (0 to infinity) in NOD/SCID mouse at 1 mg/kg, po by LC-MS/MS-based compartmental first order extravascular input, first order elimination analysis. In kind it is ADME, organism-based. As to conditions: in vivo.
Data set [15] deals with Mus musculus. Description: Dose normalized AUC (0 to infinity) in NOD/SCID mouse at 1 mg/kg, po by LC-MS/MS-based non-compartmental extravascular input analysis. As to conditions: in vivo. In kind it is ADME, organism-based.
For data set [16], the system named is Mus musculus. Description: Time at which plasma concentration stays above in vitro IC50 for inhibition of Wnt3A-stimulated Wnt/beta-catenin pathway in HEK293 cells in NOD/SCID mouse at 1 mg/kg, po by LC-MS/MS analysis. Conditions: in vivo. In kind it is organism-based. In outline: (§4)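 NOD/SCID mice (n = 4) received a single oral dose of 1 mg/kg from a 0.2 mg/mL solution in 10% NMP/90% PEG300. Serial tail-vein blood was taken from pre-dose to 72 h and plasma kept at −80 °C. Samples were extracted with ethyl acetate against an internal standard and run on LC/MS/MS (MRM 405.8/218.9). The calibration range was 2.4–1000 ng/mL in plasma.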

The subject of data set [17] is Mus musculus. Description: Apparent volume of distribution in NOD/SCID mouse at 1 mg/kg, po by LC-MS/MS-based non-compartmental extravascular input analysis. In kind it is ADME, organism-based. Conditions: in vivo.
Data set [18] relates to Mus musculus. Description: Toxicity in NOD/SCID mouse xenografted with human CRC240 cells assessed as change in body weight at 1 mg/kg, po administered 11 days and measured on day 4, 8 during compound dosing and day 11 post last dose. In kind it is organism-based. Conditions: in vivo, 264 h. In outline: as §2
For data set [19], the system named is Mus musculus. Description: In vivo inhibition of Wnt/beta-catenin signaling pathway in NOD/SCID mouse xenografted with human CRC240 cells assessed as reduction in c-Myc protein expression at 1 mg/kg, po administered 11 days by Western blot method. In kind it is functional, organism-based. In a few lines: as §3
The subject of data set [20] is Mus musculus. Description: Apparent clearance in NOD/SCID mouse at 1 mg/kg, po by LC-MS/MS-based compartmental first order extravascular input, first order elimination analysis. In kind it is ADME, organism-based. Conditions: in vivo.
Data set [21] concerns Mus musculus. Description: Time at which plasma concentration stays above in vitro IC50 for antiproliferative activity against human CRC240 cells in NOD/SCID mouse at 1 mg/kg, po by LC-MS/MS analysis. In kind it is organism-based. Conditions: in vivo. In a few lines:
as §4

The subject of data set [22] is Mus musculus. Description: Apparent clearance in NOD/SCID mouse at 1 mg/kg, po by LC-MS/MS-based non-compartmental extravascular input analysis. In kind it is ADME, organism-based. As to conditions: in vivo.
Data set [23] in a line: Apparent oral volume of distribution in NOD/SCID mouse at 1 mg/kg by LC-MS/MS-based compartmental first order extravascular input, first order elimination analysis. In kind it is ADME, organism-based. As to conditions: in vivo.

By pIC50 is commonly meant the negative decadic logarithm of the IC50, by convention in mol/L. In general, AUC(0-t) refers to the area under the concentration-time curve up to a stated or last time point. Higher therefore signals more exposure. By MRT is commonly meant the average time that molecules of a dose stay in the body. Broadly, the AUC(0-inf) is total exposure, with the tail of the curve extrapolated. Read a low AUC(0-inf) as low exposure. The term CL/F denotes clearance divided by bioavailability, as obtained after extravascular dosing. The Vd/F is the volume of distribution divided by bioavailability.

pIC50: −log10 of the molar value. Calls of active or inactive are those of the source. The calls are words filed in the database; no cut-off is given here.

On to `O=C(Nc1ccc([N+](=O)[O-])cc1Cl)c1cc(Cl)ccc1O` [NICLOSAMIDE], for which the pIC50 in [1] is 6.39; in [3] it was 5.62. This molecule registered an AUC/dose in [2] of 0.005 µg·h/mL. The same molecule showed an AUC(0-t) at 24 h in data set [4] of 1010 ng·h/mL. Besides, in [5], the MRT came to 6.8 h. The Vz in data set [6] was found to be 0.9 L/kg. Also, the Activity entry in data set [7] is “Non-Toxic”. In data set [8], this molecule returned an AUC(0-inf) of 1020 ng·h/mL. In addition, the outcome in data set [9] was Active.

For `O=C(Nc1ccc(C(F)(F)F)cc1)c1cc(Cl)cc2nc(C(F)(F)F)[nH]c12`, in data set [10], the exposure AUC(0-t) at 72 h worked out at 16800 ng·h/mL. Besides, in data set [11], the outcome was Active. The pIC50 is 6.55 in data set [1] and 6.44 in data set [3]. Further, the inhibition result in data set [12], in data set [13] and in data set [19] was “Active” each time. Moreover, the AUC/dose was found to be 16.3 µg·h/mL in data set [14] and 16.9 µg·h/mL in [15]. The Time in [16] and in data set [21] was 24 h throughout. Further, the Vz in data set [17] was found to be 0.8 L/kg. Also, the Activity entry in [18] is given as “Non-Toxic”. Also, the CL/F in data set [20] and in [22] was 1 mL/min/kg each time. Also, in data set [23], the Vd/F was determined as 0.98 L/kg.
